Results as given in ChEMBL document CHEMBL1146324, “Discovery of (Z)-2-phenyl-3-(1H-pyrrol-2-yl)acrylonitrile derivatives active against Haemonchus contortus and Ctenocephalides felis (cat flea)” (2007).
Activity calls are given as the source filed them. No cut-off for these calls is given here.

What was measured:
Haemonchus contortus [1] = assay: Parasiticidal activity against Haemonchus contortus McMaster; assay type: functional
Procedure, shortened: (§1)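 Larval development assay with Haemonchus contortus larvae. The endpoint was LD99, and the assay was performed by an external screening contractor.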

Ctenocephalides felis [2] = assay: Parasiticidal activity against Ctenocephalides felis after 24 hrs; assay type: functional; set-up: concentration or dose not given beside the values
Procedure, shortened: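 Single-dose in vitro cat flea assay: compound in acetone (0.5 mL) coated on the base of four 100 mL flasks at 1.26 µg/cm². Flasks held at 25 ± 1 °C and 75 ± 5% humidity for 24 h. Dead fleas counted per flask, and pooled data expressed as percent mortality.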

Ctenocephalides felis [3] = assay: Parasiticidal activity against Ctenocephalides felis; assay type: functional
Ctenocephalides felis [4] = assay: Parasiticidal activity against Ctenocephalides felis after 8 hrs; assay type: functional
Procedure, shortened: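 Cat flea contact assay: compound applied in acetone to the base of four flasks at 1.26 µg/cm², held at 25 ± 1 °C and 75 ± 5% humidity. Dead fleas counted at 8 h, and pooled counts converted to percent mortality.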

Saccharomyces cerevisiae = assay: Parasiticide activity against Saccharomyces cerevisiae; assay type: functional, organism-based
[5] = system: Teladorsagia circumcincta; assay: Parasiticidal activity against Ostertagia circumcincta McMaster; assay type: functional
Haemonchus contortus [6] = assay: Parasiticidal activity against benzimidazole-resistant Haemonchus contortus Lawes; assay type: functional; procedure, shortened: as §1
Haemonchus contortus [7] = assay: Parasiticidal activity against levamisole-resistant Haemonchus contortus Lawes; assay type: functional; procedure, shortened: as §1
Haemonchus contortus [8] = assay: Parasiticidal activity against avermectin-resistant Haemonchus contortus CAVR; assay type: functional; procedure, shortened: as §1
[9] = system: Trichostrongylus colubriformis; assay: Parasiticidal activity against Trichostrongylus colubriformis; assay type: functional
Bacillus subtilis = assay: Parasiticidal activity against Bacillus subtilis; assay type: functional
[10] = Cytotoxicity against mouse NS1 cells; assay type: functional

Row | Compound | LD99 (Haemonchus contortus [1]) | Activity (Ctenocephalides felis [2]) | other results
1 | N#C/C(=C\c1ccc[nH]1)c1ccc(Cl)cc1F | 10 µM | 5% | –
2 | N#C/C(=C\c1ccc[nH]1)c1cccc(Br)c1 | 3.4 µM | 24% | –
3 | N#C/C(=C\c1ccc[nH]1)c1cc(C(F)(F)F)cc(C(F)(F)F)c1 | >45 µM | 27% | –
4 | N#C/C(=C\c1ccc[nH]1)c1ccccc1C#N | >68 µM | 11% | –
5 | N#C/C(=C\c1ccc[nH]1)c1cccc(Oc2ccccc2)c1 | 11 µM | 10% | –
6 | N#C/C(=C\c1ccc[nH]1)c1ccc(F)c(Cl)c1 | 5.1 µM | 5% | –
7 | CCC(=O)n1cccc1/C=C(\C#N)c1ccc(Cl)cc1 | 1.3 µM | 12% | –
8 | N#C/C(=C\c1ccc[nH]1)c1c(F)cccc1Cl | >61 µM | 7% | –
9 | N#C/C(=C\c1cc(Br)c[nH]1)c1cccc(F)c1 | 38 µM | 18% | –
10 | IVERMECTIN | 0.0057 µM | – | –
11 | Cc1cccc(/C(C#N)=C/c2ccc[nH]2)c1 | 6 µM | 42% | –
12 | N#C/C(=C\c1ccc[nH]1)c1ccc(C(F)(F)F)cc1 | 3.1 µM | 20% | –
13 | COc1ccccc1/C(C#N)=C/c1ccc[nH]1 | – | 9% | –
14 | CC(C)=CCn1cccc1/C=C(\C#N)c1ccc(Cl)cc1 | >51 µM | 0% | –
15 | N#C/C(=C\c1cc(Br)c[nH]1)c1ccc(Cl)cc1 | 1.5 µM | 23% | –
16 | N#C/C(=C\c1ccc[nH]1)c1ccc(Br)cc1 | 0.84 µM | 42% | –
17 | N#C/C(=C\c1ccc[nH]1)c1ccc(C#N)cc1 | 46 µM | 44% | –
18 | Cc1ccc(/C(C#N)=C/c2ccc[nH]2)c(C)c1 | – | 44% | –
19 | CN(C)C(=S)n1cccc1/C=C(\C#N)c1ccc(Cl)cc1 | 32 µM | 19% | –
20 | N#C/C(=C\c1cccn1Cc1ccccc1)c1ccc(Cl)cc1 | 44 µM | 3% | –
21 | COC(=O)n1cccc1/C=C(\C#N)c1ccc(Cl)cc1 | 4.4 µM | 16% | –

Row | Compound | LD99 (Haemonchus contortus [1]) | Activity (Ctenocephalides felis [2]) | other results
22 | N#C/C(=C\c1ccc[nH]1)c1ccccc1C(F)(F)F | – | 14% | –
23 | N#C/C(=C\c1ccc[nH]1)c1ccc(F)cc1Cl | 12 µM | 30% | –
24 | CCc1ccc(/C(C#N)=C/c2ccc[nH]2)cc1 | 4 µM | 58% | –
25 | N#C/C(=C\c1ccc[nH]1)c1ccc(I)cc1 | 2.2 µM | 14% | –
26 | N#C/C(=C\c1cc(Br)c[nH]1)c1ccc(C(F)(F)F)cc1 | >44 µM | 15% | –
27 | Cc1ccc(S(=O)(=O)n2cccc2/C=C(\C#N)c2ccc(Cl)cc2)cc1 | 31 µM | 0% | –
28 | N#C/C(=C\c1cc(Br)c[nH]1)c1ccc(F)cc1 | 17 µM | 15% | –
29 | N#C/C(=C\c1ccc[nH]1)c1ccc(-c2ccccc2)cc1 | 28 µM | 46% | –
30 | N#C/C(=C\c1ccc[nH]1)c1ccc(Cl)cc1Cl | 11 µM | 8% | –
31 | N#C/C(=C\c1cc(Br)c[nH]1)c1ccc(Cl)c(Cl)c1 | 7.3 µM | 19% | –
32 | N#C/C(=C\c1ccc[nH]1)c1ccccc1Cl | 12 µM | 19% | –
33 | N#C/C(=C\c1ccc[nH]1)c1cccc(F)c1 | 8 µM | 78% | LC50 (Ctenocephalides felis [3]): 0.78 ug/sq.cm
34 | N#C/C(=C\c1ccc[nH]1)c1ccc(Cl)cc1 | 1.8 µM | – | LC50 (Ctenocephalides felis [3]): 0.17 ug/sq.cm; Activity (Ctenocephalides felis [4]): 95%
35 | CC(C)c1ccc(/C(C#N)=C/c2ccc[nH]2)cc1 | – | 100% | LC50 (Ctenocephalides felis [3]): 1.32 ug/sq.cm
36 | N#C/C(=C\c1ccc[nH]1)c1ccccc1F | 12 µM | 92% | LC50 (Ctenocephalides felis [3]): 0.59 ug/sq.cm
37 | Cc1cc(C(C#N)c2ccc(Cl)cc2)c(Cl)cc1NC(=O)c1cc(I)cc(I)c1O (stereo unspecified) [CLOSANTEL] | 9.4 µM | – | –
38 | N#CC(C#N)=Cc1cc(Cl)c(Cl)[nH]1 | 1.8 µM | – | Activity (Saccharomyces cerevisiae): inactive; Activity (Ctenocephalides felis [3]): inactive; LD99 [5]: 2.2 µM; LD99 (Haemonchus contortus [6]): 2.2 µM; LD99 (Haemonchus contortus [7]): 2.2 µM; LD99 (Haemonchus contortus [8]): 2.2 µM; LD99 [9]: 9 µM; LD99 (Bacillus subtilis): 1.7 µM; LD99 [10]: 13 µM
39 | Cc1ccccc1/C(C#N)=C/c1ccc[nH]1 | 18 µM | 100% | LC50 (Ctenocephalides felis [3]): 0.08 ug/sq.cm
40 | N#Cc1nn(-c2c(Cl)cc(C(F)(F)F)cc2Cl)c(N)c1[S+]([O-])C(F)(F)F (stereo unspecified) [FIPRONIL] | – | – | LC50 (Ctenocephalides felis [3]): 0.018 ug/sq.cm
41 | CCOCn1cccc1/C=C(\C#N)c1ccc(Cl)cc1 | 19 µM | – | Activity (Ctenocephalides felis [4]): 6%
42 | Cc1ccc(/C(C#N)=C/c2ccc[nH]2)cc1 | 4.5 µM | 69% | –

Row | Compound | LD99 (Haemonchus contortus [1]) | Activity (Ctenocephalides felis [2]) | other results
43 | N#C/C(=C\c1ccc[nH]1)c1ccccc1-c1ccccc1 | – | 2% | –
44 | CC(C)(C)OC(=O)n1cccc1/C=C(\C#N)c1ccc(Cl)cc1 | 11 µM | 9% | –
45 | N#C/C(=C\c1cccn1C(=O)c1ccccc1)c1ccc(Cl)cc1 | 3.8 µM | 6% | –
46 | N#C/C(=C\c1ccc[nH]1)c1ccc([N+](=O)[O-])cc1 | >63 µM | 6% | –
47 | Cn1cccc1/C=C(\C#N)c1ccc(Cl)cc1 | 7.8 µM | – | Activity (Ctenocephalides felis [4]): 13%
48 | N#C/C(=C\c1ccc[nH]1)c1ccccc1Br | 12 µM | 30% | –
49 | CC(C)(C)c1ccc(/C(C#N)=C/c2ccc[nH]2)cc1 | 13 µM | 87% | LC50 (Ctenocephalides felis [3]): 0.48 ug/sq.cm
50 | N#C/C(=C\c1ccc[nH]1)c1ccc(F)cc1 | 2 µM | 78% | LC50 (Ctenocephalides felis [3]): 0.3 ug/sq.cm
51 | N#C/C(=C\c1ccc[nH]1)c1ccc(Cl)c(Cl)c1 | 2.9 µM | 41% | –
52 | N#C/C(=C\c1ccc[nH]1)c1ccccc1 | 2.4 µM | 98% | LC50 (Ctenocephalides felis [3]): 0.26 ug/sq.cm
53 | N#C/C(=C\c1ccc[nH]1)c1ccc(F)cc1F | 11 µM | 5% | –
54 | N#C/C(=C\c1ccc[nH]1)c1cccc(C(F)(F)F)c1 | 3.6 µM | 56% | LC50 (Ctenocephalides felis [3]): 9.9 ug/sq.cm
55 | CCN(CC)C(=O)n1cccc1/C=C(\C#N)c1ccc(Cl)cc1 | 11 µM | 8% | –
56 | N#C/C(=C\c1ccc[nH]1)c1cccc(Cl)c1 | 3.3 µM | 28% | –
57 | N#C/C(=C\c1ccc[nH]1)c1ccc(F)c(F)c1 | 7.6 µM | 17% | –
58 | N#C/C(=C\c1cc(Br)c[nH]1)c1cccc(C(F)(F)F)c1 | 9.5 µM | – | –
59 | N#C/C(=C\c1ccc[nH]1)c1c(F)cccc1F | 52 µM | 17% | –
60 | COc1ccc(/C(C#N)=C/c2ccc[nH]2)cc1 | 6.7 µM | 31% | –
61 | N#C/C(=C\c1cc(Cl)c(Cl)[nH]1)c1ccc(Cl)cc1 | 10 µM | 15% | –
62 | c1ccc([C@H]2CN3CCSC3=N2)cc1 [LEVAMISOLE] | 0.66 µM | – | –
